From ChEMBL document CHEMBL1141513, “Synthesis and evaluation of [123I] labeled iodovinyl amino acids syn-, anti-1-amino-3-[2-iodoethenyl]-cyclobutane-1-carboxylic acid, and 1-amino-3-iodomethylene-cyclobutane-1-carboxylic acid as potential SPECT brain tumor imaging agents” (Bioorg Med Chem Lett, 2008) come the findings set out here.

For data set [1], the species on record is Rattus norvegicus. The experiment in a line: Ratio of drug uptake in tumor to brain in Fischer rat transplanted with rat 9L cells. The format is ADME, organism-based. An outline of the steps:
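Fischer rats with intracranial 9L gliosarcoma received [123I] tracer; tumor and brain radioactivity measured at 30, 60, 120 min p.i. (n=5 per time point) as %ID/g, ratio taken as tumor over brain uptake.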

A short description of data set [2]: Drug uptake in tumor cells in Fischer rat transplanted with rat 9L cells after 60 mins. Type of data set: ADME, Neoplasm. The following applies: read-out: Drug uptake. In a few lines: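 Fischer rats bearing intracranially implanted 9L gliosarcoma tumours received the [123I]-labelled amino acid by injection. Radioactivity in tumour and normal tissues was counted at 30, 60 and 120 min post-injection, with n=5 per time point. Values were expressed as percent injected dose per gram tissue (%ID/g).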

Data set [3] is described as follows: Drug uptake in tumor cells of Fischer rat brain transplanted with rat 9L cells. The format is ADME, cell-based. The note with it: read-out: Drug uptake. An outline of the steps:
(§1)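 [123I]-labelled amino acid given to Fischer rats bearing intracranially implanted 9L gliosarcoma; tumor and normal tissue radioactivity counted at 30, 60 and 120 min post injection, n=5 per time point; expressed as percent injected dose per gram tissue (%ID/g).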

The subject of data set [4] is 9L. The experiment in a line: Inhibition of drug uptake in rat 9L cells. Type of data set: cell-based. In a few lines:
(§2)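 9L rat gliosarcoma cells incubated with [123I] tracer in HBSS for 30 min at 37°C, with or without 10 mM BCH (L-type transport inhibitor) or MeAIB (A-type inhibitor); uptake expressed as %ID per 1×10^6 cells, inhibition relative to uninhibited controls; significance by 1-way ANOVA.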

Data set [5] concerns 9L. The experiment in a line: Inhibition of drug uptake in rat 9L cells in presence of 10 mM BCH relative to control. The format is cell-based. In a few lines: as §2
The nature of data set [6]: Drug uptake in normal brain tissue in Fischer rat transplanted with rat 9L cells. The format is ADME, tissue-based. An outline of the steps:
as §1

Data set [7] deals with 9L. Put plainly: Inhibition of drug uptake in rat 9L cells in presence of 10 mM MeAIB relative to control. The format is cell-based. An outline of the steps:
as §2

Where only a bound is given, the exact number is not on record here.

Take `N[C@]1(C(=O)O)C[C@@H](C[18F])C1`: the Ratio in data set [1] was determined as 8.9. Moreover, the tissue uptake at 1 h in data set [2] is 2.5 %ID/g.

As for `NC1(C(=O)O)CC(=C[123I])C1` (configuration not stated), the tissue uptake in data set [3] is 0.83 %ID/g; in data set [6] it was less than 0.4 %ID/g. Besides, the values for the Drug uptake in data set [4] and in data set [5] were 8.4 %ID and 92.3%, respectively. In data set [1], the Ratio worked out at 4.7.

For `N[C@]1(C(=O)O)C[C@@H](/C=C/[123I])C1`, the tissue uptake in data set [3] was 0.83 %ID/g; in data set [6], less than 0.4 %ID/g. Besides, the Drug uptake amounted to 8.4 %ID in data set [4] and 92.3% in data set [5]. In addition, the Ratio in data set [1] was 6.5.

Regarding `N[C@]1(C(=O)O)C[C@H](/C=C/[123I])C1`, the tissue uptake in data set [3] is 0.83 %ID/g; in data set [6], less than 0.4 %ID/g. In data set [7], the Activity result was “Not Active”. Moreover, the Drug uptake in data set [4] was 8.4 %ID; in data set [5], 92.3%. In addition, the Ratio in data set [1] worked out at 7.3.

For the compound `N[C@]1(C(=O)O)C[C@H](C[18F])C1`, the Ratio in data set [1] came to 6.9. In addition, the tissue uptake at 1 h in data set [2] came to 1.59 %ID/g.

On to `N[C@]1(C(=O)O)C[C@@H]([18F])C1` [FLUCICLOVINE F18], for which the Ratio in data set [1] is recorded as 6.6. Besides, the tissue uptake at 1 h in data set [2] amounted to 1.72 %ID/g.
